Assay results reported in ChEMBL document CHEMBL2010713, “Structure-activity relationship of a new series of reversible dual monoacylglycerol lipase/fatty acid amide hydrolase inhibitors” (J Med Chem, 2012).
Calls of active or inactive are those of the source. The rule behind the calls is not given here.

What was measured:
[1] = molecular target: T1, Fatty-acid amide hydrolase 1 (Rattus norvegicus) (UniProt P97612); test: Inhibition of rat brain membrane FAAH assessed as [3H]-anandamide hydrolysis at 100 uM after 10 mins by liquid scintillation spectroscopy
T1 sequence (whole entry): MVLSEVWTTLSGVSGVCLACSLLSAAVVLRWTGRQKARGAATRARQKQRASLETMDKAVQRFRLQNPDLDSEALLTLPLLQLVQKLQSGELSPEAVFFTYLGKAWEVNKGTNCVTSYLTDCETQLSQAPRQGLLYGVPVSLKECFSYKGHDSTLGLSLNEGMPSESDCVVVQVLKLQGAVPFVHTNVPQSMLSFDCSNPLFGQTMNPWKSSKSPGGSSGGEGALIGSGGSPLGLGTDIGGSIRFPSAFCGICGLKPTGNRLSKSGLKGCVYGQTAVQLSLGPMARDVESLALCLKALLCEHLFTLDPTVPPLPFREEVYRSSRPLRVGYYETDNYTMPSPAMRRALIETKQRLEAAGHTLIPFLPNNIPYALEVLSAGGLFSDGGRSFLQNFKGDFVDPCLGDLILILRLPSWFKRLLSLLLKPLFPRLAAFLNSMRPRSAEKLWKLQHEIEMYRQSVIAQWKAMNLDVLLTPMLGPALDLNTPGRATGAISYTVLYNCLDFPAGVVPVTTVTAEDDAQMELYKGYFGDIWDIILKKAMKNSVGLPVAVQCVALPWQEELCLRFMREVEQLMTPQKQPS
Method in brief: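 Membrane fraction of rat cerebella (100000g pellet resuspended in 50 mM sodium phosphate pH 8.0), diluted in 10 mM Tris-HCl, 1 mM EDTA, pH 7.2, for initial-rate conditions. [3H]-anandamide, ethanolamine-labelled, final 0.5 μM, with fatty acid-free BSA. Aqueous-phase tritium measured by liquid scintillation; blanks lacked enzyme; activity as percent of solvent-carrier control. Highest concentration 100 μM; 3–10 independent experiments.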

Monoglyceride lipase [2] = molecular target: T2, Monoglyceride lipase (Homo sapiens, UniProt Q99685); test: Inhibition of human recombinant his-tagged MAGL expressed in Escherichia coli assessed as hydrolysis of 4-nitrophenyl acetate after 20 mins by microplate reader
T2 sequence (Q99685 whole entry): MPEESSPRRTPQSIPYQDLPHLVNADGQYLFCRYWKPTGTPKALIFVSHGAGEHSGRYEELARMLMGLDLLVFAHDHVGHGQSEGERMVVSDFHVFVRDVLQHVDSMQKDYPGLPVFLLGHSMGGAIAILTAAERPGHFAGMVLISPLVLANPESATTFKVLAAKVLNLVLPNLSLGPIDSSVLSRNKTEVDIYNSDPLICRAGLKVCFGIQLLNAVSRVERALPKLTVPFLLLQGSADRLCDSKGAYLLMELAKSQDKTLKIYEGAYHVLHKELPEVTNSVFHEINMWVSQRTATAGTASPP

[3] = molecular target: T3, Monoglyceride lipase (Homo sapiens) (UniProt Q99685); test: Inhibition of human recombinant his-tagged MAGL expressed in Escherichia coli assessed as hydrolysis of 4-nitrophenyl acetate at 10 uM after 20 mins by microplate reader
T3 sequence (whole entry): T2 sequence (Q99685 whole entry)

[4] = molecular target: T4, Monoglyceride lipase (Rattus norvegicus) (UniProt Q8R431); test: Inhibition of rat brain cytosolic MAGL assessed as [3H]-2-arachidonoyl glycerol hydrolysis at 100 uM after 10 mins by liquid scintillation spectroscopy
T4 sequence (whole entry): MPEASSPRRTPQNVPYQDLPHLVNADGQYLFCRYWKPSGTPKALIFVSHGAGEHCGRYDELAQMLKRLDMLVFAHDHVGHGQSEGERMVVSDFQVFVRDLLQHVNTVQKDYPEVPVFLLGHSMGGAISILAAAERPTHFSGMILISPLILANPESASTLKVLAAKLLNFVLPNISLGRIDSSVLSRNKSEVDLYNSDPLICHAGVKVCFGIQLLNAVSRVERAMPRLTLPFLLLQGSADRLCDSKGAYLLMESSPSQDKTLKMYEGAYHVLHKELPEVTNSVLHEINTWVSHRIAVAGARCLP

[5] = molecular target: T4, Monoglyceride lipase (Rattus norvegicus); test: Irreversible inhibition of rat brain cytosolic MAGL assessed as […] at 0.1 to 1 uM preincubated for 60 mins by liquid scintillation
Monoglyceride lipase [6] = molecular target: T2, Monoglyceride lipase; test: Non-competitive inhibition of human recombinant MAGL assessed as 7-hydroxycoumarin level using umbelliferyl arachidonate as substrate by luminescence spectrophotometer
[7] = molecular target: T4, Monoglyceride lipase (Rattus norvegicus); test: Irreversible inhibition of rat brain cytosolic MAGL assessed as [3H]-2-arachidonoyl glycerol hydrolysis at 3 uM preincubated for 60 mins measured after dilution by liquid scintillation
[8] = molecular target: T4, Monoglyceride lipase (Rattus norvegicus); test: Irreversible inhibition of rat brain cytosolic MAGL assessed as [3H]-anandamide hydrolysis at 3 uM preincubated for 60 mins measured after dilution by liquid scintillation
[9] = molecular target: T4, Monoglyceride lipase (Rattus norvegicus); test: Irreversible inhibition of rat brain cytosolic MAGL assessed as [3H]-anandamide hydrolysis at 3 uM preincubated for 60 mins followed by […] compound treated after dilution by liquid scintillation
[10] = molecular target: T4, Monoglyceride lipase (Rattus norvegicus); test: Irreversible inhibition of rat brain cytosolic MAGL assessed as […] at 3 to 10 uM preincubated for 60 mins by liquid scintillation
[11] = molecular target: T4, Monoglyceride lipase (Rattus norvegicus); test: Irreversible inhibition of rat brain cytosolic MAGL assessed as [3H]-2-arachidonoyl glycerol hydrolysis at 3 uM preincubated for 60 mins followed by […] compound treated after dilution by liquid scintillation
[12] = molecular target: Monoglyceride lipase (Rattus norvegicus) (UniProt Q8R431); test: Inhibition of rat brain cytosolic MAGL assessed as [3H]-2-oleoylglycerol hydrolysis at 100 uM after 10 mins by liquid scintillation spectroscopy; conditions: Cytosol
[13] = molecular target: Fatty-acid amide hydrolase 1 (Rattus norvegicus) (UniProt P97612); test: Inhibition of rat brain membrane FAAH assessed as [3H]-anandamide hydrolysis after 10 mins by liquid scintillation spectroscopy
[14] = molecular target: Monoglyceride lipase (Rattus norvegicus) (UniProt Q8R431); test: Inhibition of rat brain cytosolic MAGL assessed as [3H]-2-oleoylglycerol hydrolysis after 10 mins by liquid scintillation spectroscopy
[15] = molecular target: T4, Monoglyceride lipase (Rattus norvegicus); test: Irreversible inhibition of rat brain cytosolic MAGL assessed as [3H]-2-arachidonoyl glycerol hydrolysis at 0.1 uM preincubated for 60 mins by liquid scintillation
[16] = molecular target: T4, Monoglyceride lipase (Rattus norvegicus); conditions: 10 uM
[17] = molecular target: T4, Monoglyceride lipase (Rattus norvegicus); conditions: 10 uM; remark: listed apart in the source
[18] = molecular target: T4, Monoglyceride lipase (Rattus norvegicus); conditions: 10 uM; remark: listed apart in the source
[19] = molecular target: T4, Monoglyceride lipase (Rattus norvegicus); conditions: 10 uM; remark: listed apart in the source
[20] = molecular target: T3, Monoglyceride lipase (Homo sapiens)

Structure (SMILES)	IC50 (Monoglyceride lipase [2])	inhibition [3]	also measured
O=C(CCCCCc1ccc(-c2ccccc2)cc1)OC[C@H]1CO1	> 10 µM	33%	Imax [1]: 91%
O=C(CCCCCc1ccc(-c2ccccc2)cc1)OC[C@@H]1CO1	> 10 µM	45%	Imax [1]: 92%; Imax [4]: > 95%
O=C(Cc1ccc(Cc2ccccc2)cc1)OC[C@H]1CO1	2.4 µM		inhibition [5]: inactive; Ki (Monoglyceride lipase [6]): 40 µM; inhibition [7]: inactive; inhibition [8]: inactive; inhibition [9]: inactive; inhibition [10]: inactive; inhibition [11]: inactive
O=C(CCCCCc1ccc(-c2ccccc2)cc1)OC(CO)CO	7.5 µM		
O=C(Cc1ccc(Cc2ccccc2)cc1)OC(CO)CO		< 10%	inhibition [12]: 49%; IC50 [13]: 0.7 µM; IC50 [14]: > 100 µM
CCCCC/C=C\C/C=C\C/C=C\C/C=C\CCCC(=O)OCC1CCCCO1 (stereo not given)			IC50 [14]: 5.6 µM
O=C(Cc1ccc(Cc2ccccc2)cc1)OC[C@@H]1CO1		< 10%	
O=C(Oc1ccc([N+](=O)[O-])cc1)N1CCC(C(O)(c2ccc3c(c2)OCO3)c2ccc3c(c2)OCO3)CC1			inhibition [15]: Active
O=C(/C=C/c1ccc(-c2ccccc2)cc1)OCC1CO1 (racemic)	5.1 µM		Imax [4]: 73%
O=C(CCc1ccc(-c2ccccc2)cc1)OCC1CO1 (racemic)	> 10 µM	22%	
O=C(CCCc1ccc(-c2ccccc2)cc1)OCC1CO1 (racemic)	1.8 µM		Imax [3]: 86%
O=C(CCCCc1ccc(-c2ccccc2)cc1)OCC1CO1 (racemic)	6.6 µM		IC50 [13]: 4.6 µM; Imax [1]: 87%; IC50 [14]: 2.6 µM
O=C(CCCCCc1ccc(-c2ccccc2)cc1)OCC1CO1 (racemic)	4.1 µM		inhibition [16]: Active; inhibition [5]: inactive; Imax [1]: 89%; inhibition [17]: Active; inhibition [18]: Active; inhibition [19]: Active; Kic [20]: 8 µM; inhibition [10]: inactive
O=C(CCCCCCc1ccc(-c2ccccc2)cc1)OCC1CO1 (racemic)	> 10 µM	11%	
O=C(Cc1ccc(-c2ccccc2)cc1)OCC1CCCCO1 (racemic)	> 10 µM	21%	
O=C(CCc1ccc(-c2ccccc2)cc1)OCC1CCCCO1 (racemic)	1.6 µM		Imax [3]: 67%

Structure (SMILES)	IC50 (Monoglyceride lipase [2])	inhibition [3]	also measured
O=C(CCCc1ccc(-c2ccccc2)cc1)OCC1CCCCO1 (racemic)	> 10 µM	34%	
O=C(CCCCc1ccc(-c2ccccc2)cc1)OCC1CCCCO1 (racemic)	12 µM		
O=C(CCCCCc1ccc(-c2ccccc2)cc1)OCC1CCCCO1 (racemic)	> 10 µM	33%	
O=C(CCCCCCc1ccc(-c2ccccc2)cc1)OCC1CCCCO1 (racemic)	> 10 µM	37%	Imax [4]: 83%
O=C(/C=C/c1ccc(-c2ccccc2)cc1)OCC1CCCCO1 (racemic)	0.76 µM		inhibition [4]: 37%; Imax [3]: 90%
O=C(C/C=C/c1ccc(-c2ccccc2)cc1)OCC1CCCCO1 (racemic)	> 10 µM	12%	
O=C(/C=C/Cc1ccc(-c2ccccc2)cc1)OCC1CCCCO1 (racemic)	> 10 µM	49%	
O=C(Cc1ccc(Cc2ccccc2)cc1)OCC1CO1 (racemic)	16 µM		
O=C(CCCc1ccc(Cc2ccccc2)cc1)OCC1CO1 (racemic)	> 10 µM	29%	
O=C(Cc1ccc(Cc2ccccc2)cc1)OCC1CCCCO1 (racemic)		< 10%	inhibition [12]: 25%; IC50 [13]: 6.8 µM; Imax [4]: 96%; IC50 [14]: > 100 µM
O=C(CCCc1ccc(Cc2ccccc2)cc1)OCC1CCCCO1 (racemic)	> 10 µM	14%	Imax [4]: 72%
O=C(CCc1ccc(Cc2ccccc2)cc1)OCC1CCCCO1 (racemic)		< 10%	
O=C(CCc1ccc(Cc2ccccc2)cc1)OCC1CO1 (racemic)		< 10%	Imax [1]: 72%
O=C(Cc1ccc(-c2ccccc2)cc1)OCC1CO1 (racemic)		< 10%	
O=C(OCC1CCCCO1)c1ccc(CCc2ccccc2)cc1 (racemic)		< 10%	
O=C(OCC1CO1)c1ccc(CCc2ccccc2)cc1 (racemic)		< 10%	
